Measurements reported in ChEMBL document CHEMBL4196160, “Structure-Guided Design and Procognitive Assessment of a Potent and Selective Phosphodiesterase 2A Inhibitor” (ACS Med Chem Lett, 2018).
Calls of active or inactive are those of the source. The calls are words filed in the database; no cut-off is given here.

Columns and labels:
Rattus norvegicus [1] = assay: Reversal of scopolamine-induced cognitive impairment in Wistar Hannover rat assessed as improvement in episodic memory at 1.8 mg/kg, ip administered 30 mins prior to testing by novel object recognition test; format: functional, organism-based
Outline: (§1)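 Rats given vehicle or scopolamine, then exposed to two identical objects; one hour later exposed to one familiar and one novel object. Recognition memory scored as time spent exploring the novel versus the familiar object. Donepezil served as positive control.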

Rhesus monkey [2] = assay: Reversal of scopolamine-induced cognitive impairment in rhesus monkey assessed increase in novel object retrieval at 0.3 mg/kg by novel object recognition test; format: functional, organism-based; settings: Macaca mulatta
Outline: (§2)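 Rhesus monkeys impaired with scopolamine performed an object retrieval task. A food item was placed deep inside a clear box whose single open side was out of direct view. Each attempt was scored correct if the food was retrieved without touching a closed side. Read-out was percentage correct versus scopolamine alone, with donepezil as positive control.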

[3] = Inhibition of rhesus monkey brain PDE2A3 expressed in human AD293 cells using FAM-labeled cAMP/cGMP as substrate incubated for 60 mins measured after 1 hr by IMAP based fluorescence polarization assay
[4] = Selectivity ratio of IC50 for human GST-tagged PDE9A2 expressed in insect cells to IC50 for rhesus monkey brain PDE2A3 expressed in human AD293 cells
P-gp [5] = assay: Substrate activity at rat P-gp assessed as efflux ratio; format: ADME; settings: not told
P-gp [6] = assay: Substrate activity at human P-gp assessed as efflux ratio; format: ADME; settings: not told
[7] = Half life in rat; format: ADME, organism-based; settings: in vivo
Rattus norvegicus [8] = assay: Increase in cGMP levels in rat brain cytosolic fraction of cortical tissue at 3 to 30 mg/kg, po measured after 30 mins by ELISA; format: functional, organism-based
Outline: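 Rats dosed orally at 3, 10 or 30 mg/kg; brain tissue harvested 30 min after dosing and frozen; cortical cGMP measured and compared with controls.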

[9] = Selectivity ratio of IC50 for human GST-tagged PDE11A4 expressed in insect cells to IC50 for rhesus monkey brain PDE2A3 expressed in human AD293 cells
[10] = Selectivity ratio of IC50 for human GST-tagged PDE3A expressed in insect cells to IC50 for rhesus monkey brain PDE2A3 expressed in human AD293 cells
[11] = Selectivity ratio of IC50 for human GST-tagged PDE7A expressed in insect cells to IC50 for rhesus monkey brain PDE2A3 expressed in human AD293 cells
[12] = Selectivity ratio of IC50 for human GST-tagged PDE2A1 expressed in insect cells to IC50 for rhesus monkey brain PDE2A3 expressed in human AD293 cells
[13] = Lipophilicity, log D of the compound by HPLC method; format: physicochemical
Rattus norvegicus [14] = assay: Reversal of scopolamine-induced cognitive impairment in Wistar Hannover rat assessed as improvement in episodic memory at 0.1 to 1 mg/kg, po administered 30 mins prior to testing by novel object recognition test; format: functional, organism-based; outline: as §1
[15] = Volume of distribution at steady state in rat; format: ADME, organism-based; settings: in vivo, read-out: Vdss
P-gp [16] = assay: Substrate activity at P-gp (unknown origin) assessed as apparent permeability; format: ADME; settings: human, not told
[17] = Selectivity ratio of IC50 for human GST-tagged PDE5A1 expressed in insect cells to IC50 for rhesus monkey brain PDE2A3 expressed in human AD293 cells
[18] = Selectivity ratio of IC50 for human GST-tagged PDE1A expressed in insect cells to IC50 for rhesus monkey brain PDE2A3 expressed in human AD293 cells
[19] = Clearance in rhesus monkey; format: ADME, organism-based, Macaca mulatta; settings: in vivo
[20] = Selectivity ratio of IC50 for human GST-tagged PDE10A2 expressed in insect cells to IC50 for rhesus monkey brain PDE2A3 expressed in human AD293 cells
[21] = Protein binding in rat plasma; format: ADME, cell-free; settings: read-out: PPB (converted)
[22] = Intrinsic clearance in human liver microsomes; format: ADME, microsome; settings: read-out: CLH
[23] = Oral bioavailability in rhesus monkey; format: ADME, organism-based, Macaca mulatta; settings: in vivo
[24] = Half life in rhesus monkey; format: ADME, organism-based, Macaca mulatta; settings: in vivo
[25] = Selectivity ratio of IC50 for human GST-tagged PDE4A1A expressed in insect cells to IC50 for rhesus monkey brain PDE2A3 expressed in human AD293 cells
Rhesus monkey [26] = assay: Reversal of scopolamine-induced cognitive impairment in rhesus monkey assessed increase in novel object retrieval at 1 mg/kg administered orally 4 hrs prior to testing by novel object recognition test; format: functional, organism-based; settings: Macaca mulatta; outline: as §2
Rhesus monkey [27] = assay: Reversal of scopolamine-induced cognitive impairment in rhesus monkey assessed increase in novel object retrieval administered orally 4 hrs prior to testing by novel object recognition test; format: functional, organism-based; settings: Macaca mulatta; outline: as §2
[28] = Oral bioavailability in rat; format: ADME, organism-based; settings: in vivo
[29] = Inhibition of CYP450 (unknown origin); format: ADME, Homo sapiens
[30] = Volume of distribution at steady state in rhesus monkey; format: ADME, organism-based, Macaca mulatta; settings: in vivo, read-out: Vdss
[31] = Protein binding in rhesus monkey plasma; format: ADME, cell-free, Macaca mulatta; settings: read-out: PPB (converted)
[32] = Clearance in rat; format: ADME, organism-based; settings: in vivo
[33] = Selectivity ratio of IC50 for human GST-tagged PDE8A1 expressed in insect cells to IC50 for rhesus monkey brain PDE2A3 expressed in human AD293 cells
[34] = Selectivity ratio of IC50 for human GST-tagged PDE6C expressed in insect cells to IC50 for rhesus monkey brain PDE2A3 expressed in human AD293 cells

Structure (SMILES)	IC50 [3]	efflux ratio (P-gp [5])	efflux ratio (P-gp [6])	logD [13]	Ratio IC50 [4]	Ratio IC50 [9]	Ratio IC50 [10]	Ratio IC50 [11]	Ratio IC50 [12]	Ratio IC50 [17]	Ratio IC50 [18]	Ratio IC50 [20]	Ratio IC50 [25]	Ratio IC50 [33]	Ratio IC50 [34]	further results
COc1cc2c(cc1OC)C(=O)C(CC1CCN(Cc3ccccc3)CC1)C2 (stereo not given)	–	–	–	–	–	–	–	–	–	–	–	–	–	–	–	Activity (Rattus norvegicus [1]): Active; Activity (Rhesus monkey [2]): Active
C[C@@H](c1ccc(C(F)(F)F)cc1)n1nc(CF)c2c(=O)[nH]c(O)nc21	2 nM	–	–	–	–	–	–	–	–	–	–	–	–	–	–	–
Cc1nc2c(c(CO)nn2[C@@H](C)c2ccc(C(F)(F)F)c(F)c2)c(=O)[nH]1	1.3 nM	–	–	–	950	–	–	–	–	–	–	–	–	–	–	–
COc1ccc(Cc2nc3c(c(CO)nn3[C@@H](C)c3ccc(C(F)(F)F)cc3)c(=O)[nH]2)cc1OC	0.89 nM	35	11	–	–	–	–	–	–	–	–	–	–	–	–	–
C[C@@H](c1ccc(C(F)(F)F)cc1)n1nc(CC(F)(F)F)c2c(=O)[nH]c(O)nc21	0.96 nM	19	4.8	1.8	> 12000	> 12000	> 12000	> 12000	> 12000	> 12000	> 12000	> 12000	> 12000	> 12000	> 12000	–

Continued, in another order:

IC50 [3]	efflux ratio (P-gp [5])	efflux ratio (P-gp [6])	logD [13]	Structure (SMILES)	Ratio IC50 [4]	Ratio IC50 [9]	Ratio IC50 [10]	Ratio IC50 [11]	Ratio IC50 [12]	Ratio IC50 [17]	Ratio IC50 [18]	Ratio IC50 [20]	Ratio IC50 [25]	Ratio IC50 [33]	Ratio IC50 [34]	further results
2 nM	3	1	2.2 to 2.7	Cc1nc2c(c(CO)nn2[C@@H](C)c2ccc(C(F)(F)F)cc2)c(=O)[nH]1	315	> 500	> 500	> 500	> 500	> 500	> 500	> 500	> 500	> 500	> 500	half-life [7]: 2.9 h; Activity (Rattus norvegicus [8]): Active; Activity (Rattus norvegicus [14]): Active; Vd [15]: 1.4 L/kg; Papp (P-gp [16]): 37 ×10⁻⁶ cm/s; clearance [19]: 2 mL/min/kg; fraction unbound [21]: 0.15; CLint scaled [22]: < 6.2 mL/min/kg; bioavailability [23]: 100%; half-life [24]: 5.2 h; Activity (Rhesus monkey [26]): inactive; Activity (Rhesus monkey [27]): Dose-dependent effect; bioavailability [28]: 84%; IC50 [29]: > 50000 nM; Vd [30]: 0.88 L/kg; fraction unbound [31]: 0.1; clearance [32]: 5.6 mL/min/kg
23 nM	–	–	2.7	Cc1nc2c(c(C)nn2[C@@H](C)c2ccc(C(F)(F)F)cc2)c(=O)[nH]1	4	101 to 500	0 to 100	> 500	–	101 to 500	0 to 100	101 to 500	101 to 500	> 500	> 500	–
9 nM	–	–	–	Cc1nc2c(c(CO)nn2[C@H](c2ccc(C(F)(F)F)cc2)C(C)(C)C)c(=O)[nH]1	–	–	–	–	–	–	–	–	–	–	–	–
216 nM	–	–	–	Cc1nc2c(c(CO)nn2[C@H](C)c2ccc(C(F)(F)F)cc2)c(=O)[nH]1	–	–	–	–	–	–	–	–	–	–	–	–
14 nM	0.38	0.32	1.1	C[C@@H](c1ccc(C(F)(F)F)cc1)n1nc(CO)c2c(=O)[nH]c(O)nc21	1190	> 1000	> 1000	> 1000	> 1000	> 1000	> 1000	> 1000	> 1000	> 1000	> 1000	Papp (P-gp [16]): 41 ×10⁻⁶ cm/s
